From PubChem
Compounds with a hit are over-represented: about 2.3% of the library has one in this group of screens.
TAAR1 antagonist: antagonists of human TAAR1. Q96RJ0. CHO RD-HGA16 TAAR1, Fluo-8 calcium fluorescence, antagonist. inhibition, % at 3 µM. 1.5% of 360,000 active. AID 624466;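 active means inhibition above a per-plate cutoff, the mean inhibition of test compounds on that plate plus 3 SD, cut at about 49% in these data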;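 further: 0% = DMSO plus EC80 beta-PEA response and 100% = DMSO alone without agonist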
Target sequence (Q96RJ0 whole entry, looked up): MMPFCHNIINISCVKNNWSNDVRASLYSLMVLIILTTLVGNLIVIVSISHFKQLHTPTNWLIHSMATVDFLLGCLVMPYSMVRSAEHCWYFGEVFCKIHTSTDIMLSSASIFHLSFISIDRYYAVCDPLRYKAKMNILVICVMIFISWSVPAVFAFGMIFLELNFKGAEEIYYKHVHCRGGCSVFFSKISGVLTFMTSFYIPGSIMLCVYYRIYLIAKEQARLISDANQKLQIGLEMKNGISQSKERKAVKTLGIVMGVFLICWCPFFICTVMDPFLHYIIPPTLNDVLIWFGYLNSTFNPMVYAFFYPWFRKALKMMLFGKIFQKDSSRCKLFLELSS
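Test system: RD-HGA16 CHO cells with stable hTAAR1 and Gα16 / Probe or stimulus: EC80 β-phenethylamine stimulus / Times: seeding 17-24 h prior, 75-min 37 °C, 30-min RT dye loading / Detection: Fluo-8 calcium-sensitive fluorescence / Read-out basis: % inhibition scaled between DMSO and EC80 PEA controls / Repeats: singlicate, one well per test compound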
OXTR agonist: human OXTR agonism; P30559; 0.32% of 320,000 active; activation, % at 3 µM; CHO-OTR cells, Fluo-8 calcium fluorescence; normalized: DMSO 0%, oxytocin 100%;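 active means activation above the mean of all tested compounds plus 3 SD, cutoff set per screening run, cut at about 20% in these data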;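 further: peak over basal fluorescence ratio from a 100 s FLIPR kinetic read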
Target sequence (P30559 whole entry, looked up): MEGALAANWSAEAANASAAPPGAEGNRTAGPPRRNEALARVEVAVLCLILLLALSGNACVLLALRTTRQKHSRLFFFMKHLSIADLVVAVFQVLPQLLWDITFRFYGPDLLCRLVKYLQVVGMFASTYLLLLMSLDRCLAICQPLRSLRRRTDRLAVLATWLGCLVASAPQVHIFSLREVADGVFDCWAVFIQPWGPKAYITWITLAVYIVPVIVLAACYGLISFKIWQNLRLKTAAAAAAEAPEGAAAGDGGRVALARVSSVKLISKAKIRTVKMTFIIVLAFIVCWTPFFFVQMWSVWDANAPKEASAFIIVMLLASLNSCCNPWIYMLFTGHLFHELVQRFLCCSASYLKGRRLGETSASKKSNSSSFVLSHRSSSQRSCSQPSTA
TAAR1 ag: agonists of human TAAR1. Q96RJ0. CHO RD-HGA16 TAAR1, Fluo-8 calcium fluorescence; vehicle wells 0%, saturating PEA agonist 100%. activation, % at 3 µM. 0.99% of 360,000 active. AID 624467;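 active means activation above the mean activation of all test compounds in the run plus 3 SD, cut at about 38% in these data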
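test system = CHO RD-HGA16 cells carrying human TAAR1 plus Gα16 | schedule = 17-24 h seeding, 75 min 37 °C dye, 30 min RT | compound dosing = 3 µM single concentration | control set = DMSO and PEA EC100 | replicates = n 1 | signal = Fluo-8 fluorescence, 5 s baseline then 140 s kinetic read | measure = percent activation vs PEA EC100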
OXTR potentiate: potentiates the human oxytocin receptor response; P30559; CHO-OTR cells, Fluo-8 calcium fluorescence, potentiator mode; 0% = oxytocin EC15, 100% = EC100; activation, % at 3 µM; 0.061% of 320,000 active; AID 2445;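 active means activation above that plate's cutoff, the mean activation of tested compounds plus 3 SD, cut at about 6.6% in these data, passing the limit was not always enough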;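 further: 100% uses oxytocin at 75 nM as the full agonist control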
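System: human OTR in CHO cells; Also added: sub-maximal oxytocin, roughly EC15; Timing: compound 6 min at room temperature before oxytocin, 100 s read; Technique: Fluo-8 intracellular calcium fluorescence, ex 470-495, em 515-575 nm; Controls: oxytocin EC15 low and EC100 high; Replication: singlicate.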
V1aR counter: V1a receptor agonism, counter-screen for OXTR agonists; CHO-V1R cells, Fluo-8 calcium fluorescence, agonist mode; 0% DMSO, 100% 3 nM vasopressin; activation, % at 3 µM; 0.25% of 320,000 active;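 active means activation above the mean activation of all tested compounds plus 3 SD, per screening run, cut at about 20% in these data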;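 further: signal is peak over basal fluorescence ratio across a 100 second FLIPR read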
TAAR1 ag conf: confirmation of human TAAR1 agonists. CHO RD-HGA16 TAAR1, Fluo-8 calcium fluorescence; scaled: DMSO 0%, maximal phenethylamine 100%. activation, % at 3 µM. shares compounds with TAAR1 ag. 82% of 2,400 active;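 active means activation above a cutoff set at the run's mean compound activation plus 3 SD, cut at about 39% in these data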
Ga16 ag counter: nonselective agonism, TAAR1 counter-screen. 50% of 2,400 active. CHO-Ga16 parental, Fluo-8 calcium fluorescence; normalized to maximal ATP response, DMSO zero. activation, % at 3 µM. shares compounds with TAAR1 ag;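 active means activation above the run cutoff, the mean activation over all tested wells plus 3 SD, cut at about 12% in these data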;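 further: 0% = DMSO wells and 100% = maximal ATP response on the peak over basal ratio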
TAAR1 desensitize: TAAR1 response desensitization, agonist counter-screen. CHO RD-HGA16 hTAAR1, Fluo-8 calcium, beta-PEA response inhibition. inhibition, % at 3 µM. AID 651951. shares compounds with TAAR1 ag. 46% of 2,400 active;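 active means inhibition above the run cutoff, the mean inhibition of all test compounds plus 3 SD, cut at about 49% in these data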;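 further: beta-PEA stimulus applied at its EC80; loss of beta-PEA calcium signal after compound pretreatment read as receptor desensitization; 0% = DMSO with beta-PEA at EC80 and 100% = DMSO alone without agonist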
Ga16 nonsel ant: nonselective Ga16 antagonist in TAAR1 agonist counter-screen; shares compounds with TAAR1 ag; CHO-Ga16 ATP-induced calcium, Fluo-8 fluorescence; inhibition, % at 3 µM; 39% of 2,400 active; AID 651952;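 active means inhibition above the plate's mean compound inhibition plus 3 SD, computed per plate, cut at about 22% in these data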;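 further: 0% = EC80 ATP with DMSO and 100% = DMSO wells without ATP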
Numbers without * were called inactive.

What do the screens show for `O=C(NCCn1cc(SCC(=O)N2CCOCC2)c2ccccc21)c1c(F)cccc1F`?
TAAR1 antagonist: 28; OXTR agonist: 1; TAAR1 ag: 7; OXTR potentiate: 0; V1aR counter: 2

Results for Cc1cc(C(=O)CN2C(=O)C(=O)N(Cc3ccco3)C2=O)c(C)n1CCc1ccc(F)cc1 ?
TAAR1 antagonist: 7; OXTR agonist: 2; TAAR1 ag: 48*; OXTR potentiate: -7; V1aR counter: 1; TAAR1 ag conf: 88*; Ga16 ag counter: 9; TAAR1 desensitize: 43; Ga16 nonsel ant: 12

Results for O=C(NCCc1ccccc1)C(=O)NCC1OCCN1S(=O)(=O)c1ccc2c(c1)OCCO2 (stereo not given) ?
TAAR1 antagonist: 33; OXTR agonist: 0; TAAR1 ag: 58*; OXTR potentiate: -14; V1aR counter: 2; TAAR1 ag conf: 77*; Ga16 ag counter: 6; TAAR1 desensitize: 58*; Ga16 nonsel ant: 21

What do the screens show for `O=C(NCC(c1ccco1)N1CCc2ccccc2C1)C(=O)Nc1ccccc1` (stereo not given)?
TAAR1 antagonist: -4; OXTR agonist: -1; TAAR1 ag: 26; OXTR potentiate: -10; V1aR counter: -1

What do the screens show for `O=c1cc(CN2CCN(c3ccc(F)cc3)CC2)c2cc3c(cc2o1)CCCC3`?
TAAR1 antagonist: 1; OXTR agonist: 0; TAAR1 ag: 3; OXTR potentiate: -3; V1aR counter: -1

How did COc1ccc(N(CC(=O)N2CCc3ccccc3C2)S(=O)(=O)c2c(C)[nH]c(=O)[nH]c2=O)cc1 do in these assays?
TAAR1 antagonist: -8; OXTR agonist: 1; TAAR1 ag: 1; OXTR potentiate: -7; V1aR counter: 1

What do the screens show for `CCOC(=O)C1=C(Cc2ccc(C)cc2)C(=O)c2ccccc2C1=O`?
TAAR1 antagonist: 54*; OXTR agonist: 5; TAAR1 ag: 54*; OXTR potentiate: -5; V1aR counter: 4; TAAR1 ag conf: 19; Ga16 ag counter: 23*; TAAR1 desensitize: 42; Ga16 nonsel ant: 44*

How did COc1cc(/C=C2/SC(=S)N(Cc3ccccc3)C2=O)cc(Cl)c1O do in these assays?
TAAR1 antagonist: 89*; OXTR agonist: 70*; TAAR1 ag: 103*; OXTR potentiate: -23; V1aR counter: 65*; TAAR1 ag conf: 182*; Ga16 ag counter: 198*; TAAR1 desensitize: 101*; Ga16 nonsel ant: 100*

How did CCn1c(C)nc2cc(C(=O)NNC(=O)c3ccc(C)cc3)ccc21 do in these assays?
TAAR1 antagonist: 12; OXTR agonist: 0; TAAR1 ag: 8; OXTR potentiate: -6; V1aR counter: 0

What do the screens show for `Cc1ccc(CN2CCC(c3cc(-c4ccc(Cl)cc4)n[nH]3)CC2)cc1`?
TAAR1 antagonist: 33; OXTR agonist: 9; TAAR1 ag: 67*; OXTR potentiate: -19; V1aR counter: 15; TAAR1 ag conf: 85*; Ga16 ag counter: 21*; TAAR1 desensitize: 75*; Ga16 nonsel ant: 31*

How did O=C(CN(CCO)c1ccccc1)Nc1ccc(Cl)c(S(=O)(=O)N2CCOCC2)c1 do in these assays?
TAAR1 antagonist: 1; OXTR agonist: 3; TAAR1 ag: 5; OXTR potentiate: -6; V1aR counter: 8

Results for O=C(CC1C(=O)NCCN1Cc1ccccn1)NCCc1ccccc1F (stereo not given) ?
TAAR1 antagonist: 41; OXTR agonist: 1; TAAR1 ag: 78*; OXTR potentiate: -10; V1aR counter: 1; TAAR1 ag conf: 97*; Ga16 ag counter: 8; TAAR1 desensitize: 72*; Ga16 nonsel ant: -3

What do the screens show for `CCOC(=O)c1c(C)[nH]c(C)c1C(=O)CSc1nc2ccccc2n1CCOC`?
TAAR1 antagonist: -5; OXTR agonist: 0; TAAR1 ag: 2; OXTR potentiate: -6; V1aR counter: 1

Results for CCN(CC)c1ccc2nc3c4ccccc4c(=O)cc-3oc2c1 ?
TAAR1 antagonist: 20; TAAR1 ag: 17

Results for Cc1ccc(S(=O)(=O)n2nc(OC(=O)c3cccs3)cc2N)cc1 ?
TAAR1 antagonist: -2; OXTR agonist: -1; TAAR1 ag: 92*; OXTR potentiate: -12; V1aR counter: 2; TAAR1 ag conf: 65*; Ga16 ag counter: 33*; TAAR1 desensitize: 20; Ga16 nonsel ant: 14

What do the screens show for `Cc1ccc(CN=Cc2[nH]c3ccc(Br)c(Cl)c3c2O)cc1`?
TAAR1 antagonist: 12; OXTR agonist: 7; TAAR1 ag: 7; OXTR potentiate: -6; V1aR counter: 1

What do the screens show for `CCCCN(C)C1=CC2=CC(=C(C#N)C#N)CCC2CC1` (stereo not given)?
TAAR1 antagonist: 108*; OXTR agonist: 771*; TAAR1 ag: 992*; OXTR potentiate: -23; V1aR counter: 873*; TAAR1 ag conf: 763*; Ga16 ag counter: 872*; TAAR1 desensitize: 106*; Ga16 nonsel ant: 103*

How did O=C(COC(=O)c1cc(Br)ccc1O)Nc1ccc2c(c1)OCO2 do in these assays?
TAAR1 antagonist: 70*; OXTR agonist: 5; TAAR1 ag: 75*; OXTR potentiate: -10; V1aR counter: 4; TAAR1 ag conf: 44*; Ga16 ag counter: 36*; TAAR1 desensitize: 48; Ga16 nonsel ant: 40*

How did CNC[C@H](CC1CCCCC1)NC[C@H](Cc1ccccc1)NCCC12CC3CC(CC(C3)C1)C2 do in these assays?
TAAR1 antagonist: 37; OXTR agonist: 13; TAAR1 ag: 56*; OXTR potentiate: -8; V1aR counter: 16; TAAR1 ag conf: 94*; Ga16 ag counter: 81*; TAAR1 desensitize: 81*; Ga16 nonsel ant: 89*

What do the screens show for `NC(=O)CC(NC(=O)c1ccc(Br)cc1)c1ccc(N2CCC(Cc3ccccc3)CC2)c([N+](=O)[O-])c1` (stereo not given)?
TAAR1 antagonist: -17; OXTR agonist: 1; TAAR1 ag: 4; OXTR potentiate: -6; V1aR counter: 0

What do the screens show for `COc1ccc(-c2cc(C(=O)N3CCCCCC3)c3ccccc3n2)c(OC)c1`?
TAAR1 antagonist: 35; OXTR agonist: -1; TAAR1 ag: 1; OXTR potentiate: -6; V1aR counter: -1
